# Experimental data: ChEMBL document CHEMBL1122464 (J Med Chem, 1983)
# Activity calls are given as the source filed them. The calls are words filed in the database; no cut-off is given here.
# What was measured:
# P388 [1] = experiment: Percent increase in the life span of treated mice over a group of control mice injected with p388 tumor alone when administered intraperitoneally (9) as a solution in 0.1 mL of 30%,v/v, ethanol/water; type: functional, Mus musculus
# Nucleic Acid = experiment: Binding constant to poly (dA-dT) was determined in calf thymus DNA by a fluorometric method; type: functional
# [2] = Chromatographic measure of drug lipophilicity; type: physicochemical
# [3] = Half life of the drug was determined in the presence of 2-mercaptoethanol; type: ADME; details: solution containing 2-mercaptoethanol
# L1210 = experiment: Reduce in the cell count when drug added to the murine L1210 leukemia cell cultures for 70 h; type: functional; details: Mus musculus, L1210, 70 h; read-out: ID50 (the source's name)
# [4] = Acid dissociation constant was determined; type: ADME
# How it was run: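 Acridine pKa measured spectrophotometrically in 20% aqueous DMF. Values in parentheses were not measured directly: they were obtained by subtracting 0.25 pKa unit from values determined for the corresponding de-1'-NHSO2CH3 derivatives.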
# P388 [5] = experiment: Percent increase in the life span of treated mice over a group of control mice injected with p388 tumor alone when administered intraperitoneally (>500) as a solution in 0.1 mL of 30%,v/v, ethanol/water; Inactive; type: functional; details: Mus musculus
# P388 [6] = experiment: Optimal dose administered intraperitoneally in; type: functional, Mus musculus
Structure (SMILES),Rm [2],half-life [3] [min],IC50 (L1210) [nM],pKa [4],ILS (P388 [1]) [%],K (Nucleic Acid) [M⁻¹],ILS (P388 [5]),OD (P388 [6]) [mg/kg/day]
COc1cc(NS(C)(=O)=O)ccc1Nc1c2ccccc2nc2ccccc12 [AMSACRINE],0.18,1.8,–,–,111,290000,–,–
CS(=O)(=O)Nc1ccc(Nc2c3ccccc3nc3ccccc23)cc1,0,0.92,35,–,–,–,–,66

# Now from value to compound, other results behind:
Rm [2],half-life [3] [min],IC50 (L1210) [nM],pKa [4],Structure (SMILES),ILS (P388 [1]) [%],K (Nucleic Acid) [M⁻¹],ILS (P388 [5]),OD (P388 [6]) [mg/kg/day]
0.36,> 70,4900,7.63,COc1cc(NS(C)(=O)=O)cc(OC)c1Nc1c2ccccc2nc2ccccc12,–,–,inactive,–
0.15,54,100,–,Cc1cc(NS(C)(=O)=O)ccc1Nc1c2ccccc2nc2ccccc12,–,380000,–,–
0.41,> 70,> 10000,7.6,Cc1cc(NS(C)(=O)=O)cc(C)c1Nc1c2ccccc2nc2ccccc12,–,–,inactive,–
